Entries after “also recorded” stand apart in the source; their conditions may differ.
Tests used:
COX-2 and CXCL2 = COX-2 and CXCL2 expression by RT-PCR in RAW cells; type: cell-based, mouse; settings: LPS and TSA, Fig. 1 H and Fig. S1
In short: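 RAW 264.7 cells grown in DME with 10% FBS and penicillin/streptomycin. Cells exposed to LPS, TSA or both for 4 h, then assessed for COX-2 and CXCL2 expression by RT-PCR.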

ERK1/2 = assay: Phosphorylation of ERK1/2 by immunoblot in RAW cells; type: cell-based, mouse; settings: RAW cells pretreated 30 ng/ml TSA 1 h, 100 ng/ml LPS 30 min
In short: (§1)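 RAW 264.7 cells (DME, 10% FBS) pretreated with TSA 30 ng/ml for 1 h, then LPS 100 ng/ml for 30 min. Whole-cell lysates were immunoblotted with antibodies to phosphorylated and total forms of the MAPK in question.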

JNK1/2 = assay: Phosphorylation of JNK1/2 by immunoblot in RAW cells; type: cell-based, mouse; settings: RAW cells pretreated 30 ng/ml TSA 1 h, 100 ng/ml LPS 30 min
In short: as §1

MKK3/6 = assay: Phosphorylation of MKK3/6 by immunoblot in RAW cells; type: cell-based, mouse; settings: TSA 30 ng/ml 1 h and/or LPS 100 ng/ml 30 min
In short: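 RAW 264.7 cells grown in DME with 10% FBS were pretreated with TSA 30 ng/ml for 1 h, then given LPS 100 ng/ml for 30 min. Lysates were immunoblotted with phospho-specific antibodies to MAPK cascade members (phospho-MKK3/6, phospho-Elk-1).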

MKP-1 = MKP-1 acetylation, [3H]sodium acetate labelled RAW cells; type: cell-based, mouse; settings: [3H]sodium acetate 1 h, TSA 0.5 h, 100 ng/ml LPS 0–3 h
In short: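 RAW 264.7 cells metabolically labelled with [3H]sodium acetate for 1 h, plus TSA for 0.5 h, then LPS 100 ng/ml for 0–3 h. Lysates were immunoprecipitated with anti-MKP-1 and resolved by SDS-PAGE. Acetylation was detected by autoradiography; MKP-1 was immunoblotted as loading control.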

MKP-1 and p38 = assay: MKP-1/p38 association by co-immunoprecipitation in RAW cells; type: cell-based, mouse; settings: co-IP
In short: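 RAW 264.7 cells were treated with LPS and/or TSA for 1 h. Lysates were immunoprecipitated with anti-p38 or anti-MKP-1, and precipitates were immunoblotted reciprocally for MKP-1 or p38. The experiment was repeated twice.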

MKP-1-ERα and p38 = assay: MKP-1-ERα/p38 interaction by co-immunoprecipitation in HeLa cells; type: cell-based; settings: 4-HT, LPS and TSA 1 h
MKP-1-ERα and ERK1 = assay: MKP-1-ERα/ERK1 interaction by co-immunoprecipitation in HeLa cells; type: cell-based; settings: His6-ERK1, LPS and TSA 1 h
In short: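 HeLa cells in DME with 10% FBS were co-transfected by Lipofectamine 2000 with MKP-1(WT)-ERα or MKP-1(K57R)-ERα plus His6-ERK1. Fusion expression was induced with 200 nM 4-hydroxytamoxifen, then cells were treated with LPS and TSA for 1 h. Lysates were immunoprecipitated and immunoblotted with anti-ERα (MKP-1 tag) and anti-His6 (ERK1 tag).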

phospho-p38 = type: cell-based; settings: MKP-1 immunoprecipitated from RAW cells treated with LPS and TSA 4 h
In short: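 RAW 264.7 cells grown in DME with 10% FBS were treated with LPS plus TSA, or with control, for 4 h. Endogenous MKP-1 was immunoprecipitated from the lysates and incubated with recombinant phospho-p38 or phospho-ERK1. Remaining phosphorylation was detected by immunoblotting with phospho-p38 or phospho-ERK antibodies. The amount of phospho-substrate added was shown as an input lane.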

p38 = assay: Phospho-p38 in RAW cells with MKP-1 siRNA or control siRNA; type: cell-based, mouse
In short: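 RAW cells stably transfected with vectors encoding hairpin siRNA against MKP-1 nucleotides 67–85 or 743–761, or a control sequence, with separate clones isolated. Knockdown was confirmed by MKP-1 immunoblot. Clones were treated with LPS and TSA, and lysates were immunoblotted for NOS2 and MAPK family members, including phospho-p38.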

MKP-1 KO mice = assay: LPS-induced mortality in MKP-1 KO mice; type: in vivo, mouse; settings: LPS 20 mg/kg; n = 5; P = 0.17 LPS vs. LPS with TSA
TNF-α = TNF-α in media of primary macrophages by ELISA; type: cell-based, mouse; settings: TSA and LPS, 4 h, n = 2 ± SD
In short: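 Primary peritoneal macrophages collected by PBS lavage from resting WT or MKP-1−/− mice, not thioglycolate-elicited; the mice were on a C57BL/6J background. Cells stimulated with TSA, LPS or both. After 4 h, TNF-α and IL-1β in the media were measured by ELISA; n = 2, mean ± SD.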

NOS2 = assay: Liver NOS2 protein by immunoblot; type: in vivo, mouse; settings: TSA pretreatment 4 h, LPS 16 h
In short: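 Mice were pretreated with increasing amounts of TSA for 4 h, then given LPS for 16 h. Liver was harvested and its lysate immunoblotted for NOS2, with MEK1 as the loading control.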

CC(/C=C/C(=O)NO)=C\[C@@H](C)C(=O)c1ccc(N(C)C)cc1 [TSA, trichostatin A]
COX-2 expression (COX-2 and CXCL2): slightly increases
CXCL2 expression (COX-2 and CXCL2): slightly increases
LPS-induced phosphorylation of ERK1/2 (ERK1/2): decreases
LPS-induced phosphorylation of JNK1/2 (JNK1/2): not JNK1/2
phosphorylation of MKK3/6 (MKK3/6): does not affect phosphorylation of the upstream MAPKK MKK3/6
MKP-1 acetylation (MKP-1): increases MKP-1 acetylation
association between p38 and MKP-1 (MKP-1 and p38; LPS and TSA 1 h): increases the association between p38 and MKP-1 in cells
interaction between MKP-1 and p38, TSA alone (MKP-1 and p38; TSA without LPS): increases the interaction between MKP-1 and p38, even in the absence of LPS
interaction between mutant MKP-1(K57R) and p38 (MKP-1-ERα and p38; MKP-1(K57R)-ERα): not able to affect the interaction between mutant MKP-1(K57R) and p38
interaction between MKP-1(WT) and p38 (MKP-1-ERα and p38; MKP-1(WT)-ERα): increases the interaction between MKP-1(WT) and p38
interaction of ERK1 and MKP-1 (WT vs mutant K57R) (MKP-1-ERα and ERK1): increases the interaction of ERK1 and WT, but not mutant, MKP-1 in cells
removal of phosphate from recombinant phospho-p38 by MKP-1 (phospho-p38): enhances the ability of MKP-1 to remove phosphate groups from recombinant phospho-p38
LPS-induced phospho-p38, control siRNA cells (p38; RAW cells expressing control hairpin RNA, LPS and TSA): limits this increase
effect of TSA on phospho-p38, MKP-1 siRNA cells (p38; RAW cells with siRNA of MKP-1, LPS and TSA): siRNA of MKP-1 blocks the effect of TSA
mortality after LPS, effect of TSA, MKP-1 KO mice (MKP-1 KO mice): minimal and insignificant effect on mortality; also recorded: small protective effect on MKP-1^−/− mouse mortality
suppression of TNF-α, MKP-1−/− macrophages (TNF-α): 27%
suppression of TNF-α, WT macrophages (TNF-α): 87%
NOS2 steady-state protein levels in liver (NOS2): decreases NOS2 steady-state protein levels in liver

— paper PMC2413043 (The Journal of Experimental Medicine, 2008)
